Data on 8 molecules can be found in ChEMBL document CHEMBL3244165, “Improved synthesis and in vitro antiviral activities of 5-cyanouridine and 5-cyano-2'-deoxyuridine” (J Med Chem, 1977).

The subject of series [1] is Vesicular stomatitis virus. Nature of the series: Antiviral activity against Vesicular stomatitis virus infected in primary rabbit kidney cells assessed as inhibition of virus-induced cytopathogenicity. It is filed as functional.
In series [2] the test system is Human alphaherpesvirus 1. As to the kind of experiment: Antiviral activity against Herpes simplex virus 1 infected in primary rabbit kidney cells assessed as inhibition of virus-induced cytopathogenicity. The class given is functional.
Series [3] deals with Human alphaherpesvirus 1. As to the kind of experiment: Antiviral activity against Herpes simplex virus 1 infected in human skin fibroblasts assessed as inhibition of virus-induced cytopathogenicity. It is filed as functional.
The nature of series [4]: Dissociation constant, pKa of the compound by spectrophotometric analysis. It is filed as physicochemical. In a few lines: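 Determined spectrophotometrically in Teorell-Stenhagen buffers.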

In the case of `N#Cc1cn([C@@H]2O[C@H](CO)[C@@H](O)[C@H]2O)c(=O)[nH]c1=O`, the results for the ID50 in series [1], in series [2] and in series [3] were over 7 ×10⁻⁴ M, 3.7 ×10⁻⁴ M and over 7 ×10⁻⁴ M, respectively.

Take `N#Cc1cn([C@H]2C[C@H](O)[C@@H](CO)O2)c(=O)[nH]c1=O`: the values for the ID50 in series [2] and in series [3] were 1.6 ×10⁻⁴ M and over 7 ×10⁻⁴ M, respectively. In series [4], this molecule had a pKa of 6.8.

For `O=c1[nH]c(=O)n([C@H]2C[C@H](O)[C@@H](CO)O2)cc1Br` [BROXURIDINE], the ID50 in series [2] and in series [3] was 3.2 ×10⁻⁷ M throughout.

Consider `O=c1[nH]c(=O)n([C@H]2C[C@H](O)[C@@H](CO)O2)cc1Cl` [CHLORODEOXYURIDINE], for which the ID50 in series [2] and in series [3] was 7.6 ×10⁻⁷ M in each case.

Turning to `O=c1[nH]c(=O)n([C@H]2C[C@H](O)[C@@H](CO)O2)cc1F` [FLOXURIDINE], the ID50 worked out at 1.6 ×10⁻⁷ M in series [2] and 4 ×10⁻⁷ M in series [3].

In the case of `O=c1[nH]c(=O)n([C@H]2C[C@H](O)[C@@H](CO)O2)cc1I` [IDOXURIDINE], the ID50 in series [2] and in series [3] was 5.7 ×10⁻⁷ M each time. For the same molecule, the pKa in series [4] is 8.2.

As to `O=c1[nH]c(=O)n([C@H]2C[C@H](O)[C@@H](CO)O2)cc1C(F)(F)F` [TRIFLURIDINE], the ID50 in series [2] came out at 6.6 ×10⁻⁷ M; in series [3] it was 1.3 ×10⁻⁶ M.

Regarding `Nc1ncnc2c1ncn2[C@@H]1O[C@H](CO)[C@@H](O)[C@@H]1O` [VIDARABINE], the ID50 in series [2] is 1.5 ×10⁻⁵ M; in series [3], 3.7 ×10⁻⁵ M.
